Measurements from ChEMBL document CHEMBL3997810, “A Novel Potent Anticancer Compound Optimized from a Natural Oridonin Scaffold Induces Apoptosis and Cell Cycle Arrest through the Mitochondrial Pathway” (J Med Chem, 2017).
The source made the active and inactive calls. No cut-off for these calls is given here.

Tests used:
MGC-803 = experiment: Antiproliferative activity against human MGC803 cells after 72 hrs by MTT assay; format: functional, cell-based; details: MGC-803, 72 h
Outline: (§1)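 MGC-803 and MCF-7 cells grown in DMEM (MCF-7 with 1× NEAA); Bel-7402 and K562 grown in RPMI 1640; all media with 10% FBS. Cells seeded at 3500/well, pre-incubated 24 h, then exposed to compounds in fresh medium (DMSO ≤0.25%) for 72 h at 37 °C. MTT read-out at 570 nm. Quadruplicate wells, repeated three times; means ± SD (n = 3).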

MCF7 [1] = experiment: Induction of apoptosis in human MCF7 cells assessed as decrease in Bcl2 protein expression at 0.5 to 1 uM after 48 hrs by Western blot method; format: functional, cell-based
Outline: (§2)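 MCF-7 cells exposed to 0–1 μM compound for 48 h, then lysed on ice. Lysate (20 μg protein) run on 8–12% SDS-PAGE and transferred to PVDF. Probed overnight at 4 °C with primary antibodies, then fluorescent secondaries. Band densities normalized to β-actin. Mean ± SD of three independent experiments.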

Bel-7402 [2] = experiment: Cell cycle arrest in human Bel7402 cells assessed as accumulation at G2/M phase at 0.5 uM after 48 hrs by propidium iodide staining based flow cytometry (reference value: 56.61%); format: functional
[3] = Antiproliferative activity against human KB/CP4 cells after 48 hrs by MTT assay; format: functional, cell-based; details: KB/CP4, 48 h
Outline: (§3)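 Colorimetric MTT assay. KB-3-1, NCI-H460 and Bel-7404 cells were seeded at 4000 cells/well; resistant KB/CP4, NCI-H460/MX20 and Bel-7404/CP20 were seeded at 7000 cells/well. Cells were pre-incubated 24 h at 37 °C, 5% CO2, then exposed to a compound concentration series for 48 h with DMSO ≤0.25%. Absorbance read at 570 nm. Quadruplicate wells, three repeats; means ± SD.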

MCF7 [4] = experiment: Antiproliferative activity against human MCF7 cells after 72 hrs by MTT assay; format: functional, cell-based; details: MCF7, 72 h; outline: as §1
KB 3-1 = experiment: Antiproliferative activity against human KB-3-1 cells after 48 hrs by MTT assay; format: functional, cell-based; details: KB 3-1, 48 h; outline: as §3
Bel-7402 [5] = experiment: Cell cycle arrest in human Bel7402 cells assessed as accumulation at G1 phase at 1 uM after 48 hrs by propidium iodide staining based flow cytometry (reference value: 34.61%); format: functional
[6] = Selectivity ratio of IC50 for human L02 cells to IC50 for human Bel7402 cells
MCF7 [7] = experiment: Induction of apoptosis in human MCF7 cells assessed as increase in cytochrome c protein expression at 0.5 to 1 uM after 48 hrs by Western blot method; format: functional, cell-based
Outline: (§4)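 MCF-7 cells were treated at 0, 0.125, 0.25, 0.5 or 1 μM for 48 h, washed in ice-cold PBS and lysed on ice for 20 min. Lysates were spun at 13,000 g, 4 °C. 20 μg protein was run on SDS-PAGE and blotted to PVDF, probed overnight at 4 °C with primary antibodies, then with fluorescent secondary antibodies. Band density was expressed relative to β-actin; three independent experiments.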

BEL-7404 tumor cell line = experiment: Antiproliferative activity against human Bel7404 cells after 48 hrs by MTT assay; format: functional, cell-based; details: BEL-7404, 48 h; outline: as §3
Mus musculus [8] = experiment: Hepatotoxicity in Balb/c nude mouse xenografted with human MCF7 cells assessed as morphological changes in liver at 20 mg/kg/day, iv for 4 weeks by hematoxylin and eosin staining based microscopic method; format: toxicity, organism-based; details: in vivo, 672 h
Outline: (§5)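 Male BALB/c nude mice (6 weeks old) carrying subcutaneous MCF-7 xenografts (1 × 10^6 cells). Dosed iv 20 mg/kg daily for 28 days in 10% DMF/2% poloxamer/88% saline; six mice per group. Organs then fixed in 4% paraformaldehyde, paraffin-embedded, cut at 5 μm, stained with Harris hematoxylin and eosin-phloxine, and examined by light microscopy.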

Mus musculus [9] = experiment: Cardiotoxicity in Balb/c nude mouse xenografted with human MCF7 cells assessed as morphological changes in heart at 20 mg/kg/day, iv for 4 weeks by hematoxylin and eosin staining based microscopic method; format: toxicity, organism-based; details: in vivo, 672 h; outline: as §5
MCF7 [10] = experiment: Induction of apoptosis in human MCF7 cells assessed as live cells at 1 uM after 24 hrs by Annexin-V FITC/propidium iodide staining based flow cytometry (reference value: 97%); format: functional
MCF7 [11] = experiment: Induction of apoptosis in human MCF7 cells assessed as early apoptotic cells at 0.125 uM after 24 hrs by Annexin-V FITC/propidium iodide staining based flow cytometry (reference value: 2.65%); format: functional
MCF7 [12] = experiment: Induction of apoptosis in human MCF7 cells assessed as increase in caspase-9 protein expression up to 1 uM after 48 hrs by Western blot method; format: functional, cell-based; outline: as §4
Bel-7402 [13] = experiment: Cell cycle arrest in human Bel7402 cells assessed as accumulation at G2/M phase at 4 uM after 48 hrs by propidium iodide staining based flow cytometry (reference value: 56.61%); format: functional
Bel-7402 [14] = experiment: Cell cycle arrest in human Bel7402 cells assessed as accumulation at G1 phase at 0.5 uM after 48 hrs by propidium iodide staining based flow cytometry (reference value: 34.61%); format: functional
MCF7 [15] = experiment: Downregulation of CyclinB protein expression in human MCF7 cells after 48 hrs by Western blot method; format: functional, cell-based; outline: as §2
K562 = experiment: Antiproliferative activity against human K562 cells after 72 hrs by MTT assay; format: functional, cell-based; details: K562, 72 h; outline: as §1
[16] = Selectivity ratio of IC50 for human KB/CP4 cells to IC50 for human KB-3-1 cells
MCF7 [17] = experiment: Cell cycle arrest in human MCF7 cells assessed as accumulation at G2/M phase at 0.25 uM after 48 hrs by propidium iodide staining based flow cytometry (reference value: 13.05%); format: functional
Outline: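 MCF-7 cells, 5 × 10^4 per well, seeded overnight, then exposed to 0.125–1 μM compound, or DMSO, for 48 h. Ethanol-fixed (70%, −20 °C, 12 h) and stained with PI/RNase at 37 °C for 30 min. Phase distribution determined by flow cytometry.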

MCF7 [18] = experiment: Induction of apoptosis in human MCF7 cells assessed as late apoptotic cells at 1 uM after 24 hrs by Annexin-V FITC/propidium iodide staining based flow cytometry (reference value: 0.255%); format: functional
Bel-7402 [19] = experiment: Cell cycle arrest in human Bel7402 cells assessed as accumulation at G2/M phase at 1 uM after 48 hrs by propidium iodide staining based flow cytometry (reference value: 56.61%); format: functional
MCF7 [20] = experiment: Induction of apoptosis in human MCF7 cells assessed as decrease in pro-caspase-3 to caspase-3 protein expression ratio after 48 hrs by Western blot method; format: functional, cell-based; outline: as §2
MCF7 [21] = experiment: Induction of apoptosis in human MCF7 cells after 24 hrs by Annexin-V FITC/propidium iodide staining based flow cytometry; format: functional, cell-based
Mus musculus [22] = experiment: Toxicity in Balb/c nude mouse xenografted with human MCF7 cells assessed as morphological changes in spleen at 20 mg/kg/day, iv for 4 weeks by hematoxylin and eosin staining based microscopic method; format: organism-based; details: in vivo, 672 h
Outline: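 Male BALB/c nude mice aged six weeks received 1 × 10^6 MCF-7 cells subcutaneously in the right flank. After 7 d they were randomized and dosed 20 mg/kg iv once daily in 10% DMF/2% poloxamer/88% saline; saline control. Heart, liver, spleen, lung and kidney were fixed in 4% paraformaldehyde, paraffin-embedded, sectioned at 5 μm, H&E stained and examined microscopically.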

Compound: C=C1C(=O)[C@]23[C@H](OC(=O)/C=C/c4ccccc4)[C@H]1CC[C@H]2[C@]12C=CCC(C)(C)[C@H]1[C@H](O)[C@]3(O)OC2
- IC50 (MGC-803): 1030 nM
- Activity (MCF7 [1]): Active
- Activity (Bel-7402 [2]): 57.83%
- IC50 [3]: 1560 nM
- IC50 (MCF7 [4]): 80 nM
- IC50 (KB 3-1): 5700 nM
- Activity (Bel-7402 [5]): 32.12%
- Ratio IC50 [6]: 4.07
- Activity (MCF7 [7]): Active
- IC50 (BEL-7404 tumor cell line): 5940 nM
- Activity (Mus musculus [8]): Non-Toxic
- Activity (Mus musculus [9]): Non-Toxic
- Activity (MCF7 [10]): 31.2%
- Activity (MCF7 [11]): 4.64%
- Activity (MCF7 [12]): Active
- Activity (Bel-7402 [13]): 63.11%
- Activity (Bel-7402 [14]): 34.56%
- Activity (MCF7 [15]): Dose-dependent effect
- IC50 (K562): 290 nM
- Ratio IC50 [16]: <1
- Activity (MCF7 [17]): 16.73%
- Activity (MCF7 [18]): 45.2%
- Activity (Bel-7402 [19]): 59.37%
- Activity (MCF7 [20]): Dose-dependent effect
- Activity (MCF7 [21]): Dose-dependent effect
- Activity (Mus musculus [22]): Non-Toxic
